Measurements reported in ChEMBL document CHEMBL1135528, “Monocyclic human tachykinin NK-2 receptor antagonists as evolution of a potent bicyclic antagonist: QSAR and site-directed mutagenesis studies” (J Med Chem, 2002).
Residue numbers refer to the chain shown, from its start. Calls of active or inactive are those of the source. No cut-off for these calls is given here. Where a SMILES comes first, the peptide text is derived from it. Bridges are numbered along the chain shown (N, C = ends). [ ]: non-standard residue; d: D form. The star is where a group is joined. NH(β-GlcNAc) = CC(=O)N[C@@H]1[C@@H](O)[C@H](O)[C@@H](CO)O[C@H]1N*; Dap = NC[C@H](N)C(=O)O

Experiments:
[1] = tested on: T1, Substance-K receptor (Homo sapiens), P21452 [C167A]; test: Binding affinity against C167A human neurokinin-2 receptor (hNK-2R) using [3H]nepadutant as a radioligand; UB is Undetectable Binding
T1 sequence (whole entry): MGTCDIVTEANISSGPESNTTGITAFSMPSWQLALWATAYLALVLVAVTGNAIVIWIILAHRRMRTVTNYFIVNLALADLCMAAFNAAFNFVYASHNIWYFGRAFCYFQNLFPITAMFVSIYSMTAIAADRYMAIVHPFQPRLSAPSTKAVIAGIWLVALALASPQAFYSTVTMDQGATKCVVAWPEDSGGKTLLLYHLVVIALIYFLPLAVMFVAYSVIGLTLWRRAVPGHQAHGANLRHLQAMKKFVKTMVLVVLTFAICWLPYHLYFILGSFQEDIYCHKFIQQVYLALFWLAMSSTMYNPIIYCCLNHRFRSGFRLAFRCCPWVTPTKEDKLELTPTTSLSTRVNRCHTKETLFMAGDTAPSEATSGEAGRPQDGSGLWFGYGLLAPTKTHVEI
Method in brief: (§1)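 Membranes from cells stably transfected with wild-type or mutant hNK-2R, incubated with [3H]nepadutant for 60 min at 20 °C in 50 mM Tris-HCl pH 7.4 containing peptidase inhibitors, 150 mM NaCl, 5 mM MnCl2 and 1 g/L BSA. Competitors ranged 0.3 pM–10 μM. Nonspecific binding was defined with 1 mM unlabeled ligand. Bound label was collected by filtration and counted. Means from ≥3 duplicate experiments.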

[2] = tested on: Substance-K receptor (Homo sapiens), P21452 [F293A]; test: Binding affinity against F293A human neurokinin-2 receptor (hNK-2R) using [3H]nepadutant as a radioligand; method in brief: as §1
[3] = tested on: Substance-K receptor (Homo sapiens), P21452 [I202F]; test: Binding affinity against I202F human neurokinin-2 receptor (hNK-2R) using [3H]nepadutant as a radioligand; method in brief: as §1
[4] = tested on: Substance-K receptor (Homo sapiens), P21452 [Q109A]; test: Binding affinity against Q109A human neurokinin-2 receptor (hNK-2R) using [3H]nepadutant as a radioligand; method in brief: as §1
[5] = tested on: Substance-K receptor (Homo sapiens), P21452 [S164A]; test: Binding affinity against S164A human neurokinin-2 receptor (hNK-2R) using [3H]nepadutant as a radioligand; method in brief: as §1
[6] = tested on: T2, Substance-K receptor (Homo sapiens), P21452 [S170A]; test: Binding affinity against S170A human neurokinin-2 receptor (hNK-2R) using [3H]nepadutant as a radioligand; method in brief: as §1
T2 sequence (whole entry): T1 sequence (whole entry) with A167C, S170A

[7] = tested on: Substance-K receptor (Homo sapiens), P21452 [T171A]; test: Binding affinity against T171A human neurokinin-2 receptor (hNK-2R) using [3H]nepadutant as a radioligand; UB is undetectable binding; method in brief: as §1
[8] = target: T3, Substance-K receptor (Homo sapiens) (UniProt P21452); test: Binding affinity against wild-type human Wild-type tachykinin receptor 2 (hNK-2R) using [3H]-SR-48,968 as a radioligand
T3 sequence (whole entry): T1 sequence (whole entry) with A167C
Method in brief: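 Radioligand [3H]SR48968 was incubated for 30 min at 20 °C with membranes from stably transfected wild-type or mutant hNK-2R cells, in Tris-HCl 50 mM pH 7.4 buffer with protease inhibitors, NaCl, MnCl2 and BSA. Test ligands ranged 0.3 pM–10 μM, with nonspecific binding in 1 mM unlabeled ligand. Filtration through PEI-soaked filters was followed by scintillation counting. pKi was derived by curve fitting, duplicate determinations.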

[9] = tested on: Substance-K receptor (Homo sapiens), P21452 [Y107A]; test: Binding affinity against Y107A human neurokinin-2 receptor (hNK-2R) using [3H]nepadutant as a radioligand; method in brief: as §1
[10] = tested on: Substance-K receptor (Homo sapiens), P21452 [Y169A]; test: Binding affinity against Y169A human neurokinin-2 receptor (hNK-2R) using [3H]nepadutant as a radioligand; method in brief: as §1
[11] = tested on: T4, Substance-K receptor (Homo sapiens), P21452 [Y266F]; test: Binding affinity against Y266F human neurokinin-2 receptor (hNK-2R) using [3H]nepadutant as a radioligand; UB is Undetectable Binding; method in brief: as §1
T4 sequence (whole entry): T1 sequence (whole entry) with A167C, Y266F

[12] = tested on: Substance-K receptor (Homo sapiens), P21452 [Y289T]; test: Binding affinity against Y289T human neurokinin-2 receptor (hNK-2R) using [3H]nepadutant as a radioligand; method in brief: as §1
[13] = tested on: T2, Substance-K receptor (Homo sapiens), P21452 [S170A]

Chain of Substance-K receptor (Homo sapiens), P21452 [S164A] (P21452 whole entry S164A): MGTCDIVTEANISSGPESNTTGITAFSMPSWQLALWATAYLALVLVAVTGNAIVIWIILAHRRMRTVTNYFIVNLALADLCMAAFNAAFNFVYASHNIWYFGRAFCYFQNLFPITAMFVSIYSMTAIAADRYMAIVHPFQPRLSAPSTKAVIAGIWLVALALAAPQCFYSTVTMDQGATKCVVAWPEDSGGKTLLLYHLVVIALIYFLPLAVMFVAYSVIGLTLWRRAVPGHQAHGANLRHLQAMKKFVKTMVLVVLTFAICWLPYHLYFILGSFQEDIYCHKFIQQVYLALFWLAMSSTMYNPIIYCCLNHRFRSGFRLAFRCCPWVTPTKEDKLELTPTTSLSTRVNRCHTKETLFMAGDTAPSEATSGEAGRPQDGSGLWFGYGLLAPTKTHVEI
Chain of Substance-K receptor (Homo sapiens), P21452 [T171A] (P21452 whole entry T171A): as the sequence (P21452 whole entry S164A) above, with A164S, T171A counted along it
Chain of Substance-K receptor (Homo sapiens), P21452 [Q109A] (P21452 whole entry Q109A): as the sequence (P21452 whole entry S164A) above, with Q109A, A164S counted along it
Chain of Substance-K receptor (Homo sapiens), P21452 [F293A] (P21452 whole entry F293A): as the sequence (P21452 whole entry S164A) above, with A164S, F293A counted along it
Chain of Substance-K receptor (Homo sapiens), P21452 [Y289T] (P21452 whole entry Y289T): as the sequence (P21452 whole entry S164A) above, with A164S, Y289T counted along it
Chain of Substance-K receptor (Homo sapiens), P21452 [Y169A] (P21452 whole entry Y169A): as the sequence (P21452 whole entry S164A) above, with A164S, Y169A counted along it
Chain of Substance-K receptor (Homo sapiens), P21452 [I202F] (P21452 whole entry I202F): as the sequence (P21452 whole entry S164A) above, with A164S, I202F counted along it
Chain of Substance-K receptor (Homo sapiens), P21452 [Y107A] (P21452 whole entry Y107A): as the sequence (P21452 whole entry S164A) above, with Y107A, A164S counted along it

- UB [1]: inactive
- KD/Ki [2]: 7.4 nM
- KD/Ki [3]: 0.44 nM
- KD/Ki [4]: 0.85 nM
- KD/Ki [5]: 2.6 nM
- KD/Ki [6]: 1.5 nM
- UB [7]: inactive
- KD/Ki [8]: 9.1 nM
- KD/Ki [9]: 0.75 nM
- KD/Ki [10]: 4.1 nM
- UB [11]: inactive
- KD/Ki [12]: 11.2 nM
- KD/Ki [13]: 1.9 nM
Structure (SMILES): CC(=O)N[C@@H]1[C@@H](O)[C@H](O)[C@@H](CO)O[C@H]1NC(=O)C[C@@H]1NC(=O)[C@H](CC(C)C)NC(=O)[C@@H]2CNC(=O)C[C@H](NC1=O)C(=O)N[C@@H](Cc1c[nH]c3ccccc13)C(=O)N[C@@H](Cc1ccccc1)C(=O)N2 (cyclo(D(NH(β-GlcNAc))DWF[Dap]L); lactam 2-5)
